Two compounds from paper PMC5460915 (Molecular pharmaceutics, 2015) can be followed below.

Bounds are passed on as bounds.

For data set [1], the target named is NTR1 (NTR1-positive HT-29 cells) (Homo sapiens, UniProt P30989). The data set is described as follows: In vitro competitive cell binding assay against 125I-NT. The note with it: as supported by the similar IC50 values.
For data set [2], the system named is NTR1-expressing HT-29 tumor. Put plainly: Immunohistochemistry and fluorescence microscopy of HT-29 tumor sections. In kind it is in vivo, mice bearing human HT-29 xenograft. In short, it runs like this: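 Dye-conjugated test compound given i.v. to HT-29 xenograft mice, with or without a blocking dose of NT peptide. Tumors taken 4 h p.i., […], cut at 6 μm (cryostat, −25 °C) and fixed in ice-cold acetone for 15 min. Peroxidase quenched with 3% H2O2 in methanol, then blocked with 10% horse serum for 1 h at RT. Anti-CD31 with labelled secondary (1:200), DAPI 2 μg/mL for 20 min at 37 °C. Confocal imaging, 40× objective.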

The test system of data set [3] is NTR1-positive HT-29 tumor. Put plainly: Small animal PET imaging in HT-29 xenograft mice. In kind it is in vivo, human HT-29 xenograft in male athymic mice (BALB/c nu/nu). In short, it runs like this: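 Xenografts were HT-29 cells, 1 × 10^6 per 0.1 mL s.c. in the shoulder, tumors ≥3 mm. Radioligand labelled with 64CuCl2 in NH4OAc pH 5.5 at 37 °C for 60 min, HPLC-purified, in PBS (about 10.2 GBq/μmol). About 3.7 MBq via tail vein, n = 3/group; blocking group co-given 100 μg unlabelled NT. PET at 1 and 4 h p.i. ROI counts/g/min (1 g/mL density assumed) divided by injected dose gave %ID/g.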

In data set [4] the test system is NTR1-positive HT-29 tumor. Put plainly: In vivo near-infrared fluorescence imaging. Also on record: species or system mice bearing human HT-29 xenograft. The note with it: 1.5 nmol i.v., 1 and 4 h p.i., Cy5.5 filter set.
Data set [5] in a line: In vitro stability in PBS. In kind it is physicochemical. The note with it: PBS (1×), 37 MBq/mL, radio-HPLC. In short, it runs like this: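 64Cu-labelled test compound HPLC-purified, solvent evaporated and taken up in 1× PBS at 37 MBq/mL. Radiochemical purity by radio-HPLC at 30 min, 2 h and 6 h of incubation.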
For data set [6], the system named is NTR1-positive HT-29 tumor. Put plainly: Ex vivo near-infrared fluorescence imaging of tumors and organs. In kind it is in vivo, mice bearing human HT-29 xenograft.
The nature of data set [7]: Biodistribution in nude mice bearing HT-29 tumor. The note with it: for tissue uptake at 4 h: male, athymic nude BALB/c nu/nu, mouse, total radioactivity. In kind it is in vivo, nude mice bearing HT-29 xenograft. In short, it runs like this:
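HT-29 cells (McCoy's 5A, 10% FBS, 37 °C, 5% CO2; trypsin-EDTA at 80% confluence) at 1 × 10^6 per 0.1 mL s.c. in the shoulder of 4–6-wk male BALB/c nu/nu mice, used at ≥3 mm tumor diameter. 3.7 MBq 64Cu-labelled test compound (HPLC-purified, in PBS) given. Mice killed under inhalation anesthesia 4 h p.i.; tissues weighed and gamma-counted. Group mean %ID/g ± SD.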

Sequence of NTR1 (NTR1-positive HT-29 cells) (P30989 whole entry): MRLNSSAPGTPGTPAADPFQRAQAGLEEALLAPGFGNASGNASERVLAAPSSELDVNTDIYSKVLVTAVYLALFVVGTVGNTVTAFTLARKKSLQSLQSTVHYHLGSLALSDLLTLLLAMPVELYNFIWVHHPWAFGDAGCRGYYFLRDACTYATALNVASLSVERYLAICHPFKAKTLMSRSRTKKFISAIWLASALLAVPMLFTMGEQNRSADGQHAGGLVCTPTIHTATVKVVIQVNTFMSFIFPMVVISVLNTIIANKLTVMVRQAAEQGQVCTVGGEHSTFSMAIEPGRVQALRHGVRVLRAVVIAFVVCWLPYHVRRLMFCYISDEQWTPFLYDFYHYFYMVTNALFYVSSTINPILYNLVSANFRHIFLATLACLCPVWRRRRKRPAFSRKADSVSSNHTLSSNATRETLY

Turning to `CC[C@H](C)[C@H](NC(=O)[C@H](Cc1ccc(O)cc1)NC(=O)[C@@H]1CCCN1C(=O)[C@H](CCCNC(=N)N)NC(=O)[C@H](CCCNC(=N)N)NC(=O)[C@@H]1CCCN1C(=O)[C@H](CCCCN)NC(=O)[C@H](CSC1CC(=O)N(CCNC(=O)CCCCC[N+]2=C(C=CC=CC=C3N(CC)c4ccc5c(S(=O)(=O)O)cc(S(=O)(=O)[O-])cc5c4C3(C)C)C(C)(C)c3c2ccc2c(S(=O)(=O)O)cc(S(=O)(=O)O)cc32)C1=O)NC(=O)CN1CCN(CC(=O)O)CCN(CC(=O)O)CCN(CC(=O)O)CC1)C(=O)N[C@@H](CC(C)C)C(=O)O` (stereo partly drawn) [DOTA-NT-Cy5.5], in data set [1], the “binding affinity compared between DOTA-NT-Cy5.5 and NT (in words)” value is listed as “not significantly different”. In data set [2] (4 h p.i., with blocking dose of NT peptide vs without), the “fluorescent signal in tumors of blocking animals (in words)” value is “very weak fluorescent signals”. Besides, in data set [2] (FL microscope, coinjected Cys-NT peptide), the “specific binding in HT-29 tumor (in words)” value is “tumor localization was clearly inhibited by coinjected Cys-NT peptide”.

`CC[C@H](C)[C@H](NC(=O)[C@H](Cc1ccc(O)cc1)NC(=O)[C@@H]1CCCN1C(=O)[C@H](CCCNC(=N)N)NC(=O)[C@H](CCCNC(=N)N)NC(=O)[C@@H]1CCCN1C(=O)[C@H](CCCCN)NC(=O)[C@H](CSC1CC(=O)N(CCNC(=O)CCCCC[N+]2=C(C=CC=CC=C3N(CC)c4ccc5c(S(=O)(=O)O)cc(S(=O)(=O)[O-])cc5c4C3(C)C)C(C)(C)c3c2ccc2c(S(=O)(=O)O)cc(S(=O)(=O)O)cc32)C1=O)NC(=O)CN1CCN(CC(=O)O)CCN(CC(=O)O)CCN(CC(=O)O)CC1)C(=O)N[C@@H](CC(C)C)C(=O)O` (stereo partly drawn) [^64Cu-DOTA-NT-Cy5.5, metal not drawn] yielded a tumor uptake in data set [3] (PET ROI, HT-29 xenograft, 1 h p.i., ~3.7 MBq tail vein, n = 3/group, mean ± SD) of 1.91 ± 0.22 %ID/g. In data set [3] (blocking experiment, P < 0.05, all time points (Figures 3 and 5: PET and fluorescence)), the “inhibition of tumor uptake by nonradioactive Cys-NT (in words)” value is given as “nonradioactive Cys-NT peptide significantly (P < 0.05) inhibited the tumor uptake”. The “uptake in normal organs, blocked vs unblocked (in words)” value in data set [3] (liver, kidneys, muscle, with vs without 100 μg unlabeled NT) is recorded as “no significant difference in most of the normal organs”. The “tumor fluorescence signal in vivo (in words)” value in data set [4] is on record as “the HT-29 tumor lit up at all the time points examined”. In addition, the radiochemical purity entry in data set [5] (30 min after incubation) was “greater than 98.9%”; in data set [5] (2 h after incubation), more than 96.9%; in data set [5] (6 h after incubation), more than 90.8%. The “tumor uptake relative to liver, optical imaging (in words)” value in data set [6] (HT-29 tumor vs liver, optical imaging) was “higher tumor uptake than liver”. The “tumor to muscle contrast (in words)” value in data set [6] (PET and ex vivo fluorescence, 4 h p.i.) is “both PET and fluorescence gave good tumor to muscle contrast”. The “organs with high probe uptake (in words)” value in data set [6] (ex vivo fluorescence, 1.5 nmol i.v., 4 h p.i.) was “The tumor, liver, and kidneys are three motifs that showed high probe uptake”. In data set [7] (4 h p.i., based on biodistribution, HT-29 xenograft, mean ± SD), the tumor-to-muscle ratio was 17.44 ± 3.25. Further, in data set [7] (HT-29 tumor vs liver, PET imaging and biodistribution), the “tumor uptake relative to liver, PET and biodistribution (in words)” value is “HT-29 tumor has lower uptake than liver”. Moreover, the “muscle, lung, and heart uptake (in words)” value in data set [7] (biodistribution, 4 h p.i., 3.7 MBq) was “The muscle, lung, and heart had relatively low uptake”. In addition, the tissue uptake at 4 h in data set [7] (kidney, 3.7 MBq) amounted to 14.2 ± 1.33 %ID/g; in data set [7] (liver, 3.7 MBq), 4.63 ± 0.74 %ID/g.
